Results taken from ChEMBL document CHEMBL3044677, “Metabolism and metabolites of dithiocarbamates in the plant pathogenic fungus Leptosphaeria maculans” (J Agric Food Chem, 2012).
Calls of active or inactive are those of the source. The rule behind the calls is not given here.

Key:
Plenodomus lingam [1] = test: Antifungal activity against Leptosphaeria maculans isolate BJ-125/UAMH-9410 assessed as mycelial growth inhibition at 0.1 mM incubated under constant light for 5 days by mycelial radial growth bioassay; type: functional; details: for inhibition of growth at 100 µM: isolate BJ-125/UAMH-9410, 120 h, read-out: GI
In short: (§1)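 Mycelial radial growth assay. L. maculans (BJ125 or UAMH-9410) was grown on V8 agar. A 4 mm plug cut from 7-day-old V8 plates was placed upside down at the centre of PDA wells (33 mm) containing compound dissolved in CH3CN. Controls held 1% CH3CN in PDA. Plates were incubated under constant light for 5 days. Mycelial diameter was measured, and % inhibition = 100 − [(amended/control diameter) × 100]. Triplicate, at least twice; mean ± SD.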

Plenodomus lingam [2] = test: Antifungal activity against Leptosphaeria maculans isolate BJ-125/UAMH-9410 assessed as mycelial growth inhibition at 0.2 mM incubated under constant light for 5 days by mycelial radial growth bioassay; type: functional; details: isolate BJ-125/UAMH-9410, 120 h, read-out: GI; in short: as §1
Plenodomus lingam [3] = test: Antifungal activity against Leptosphaeria maculans isolate BJ-125/UAMH-9410 assessed as mycelial growth inhibition at 0.5 mM incubated under constant light for 5 days by mycelial radial growth bioassay; type: functional; details: isolate BJ-125/UAMH-9410, 120 h, read-out: GI; in short: as §1
[4] = Drug metabolism in Leptosphaeria maculans isolate BJ-125 assessed as drug recovery at 0.10 mM after 24 hr by HPLC analysis; type: ADME, organism-based; details: plenodomus lingam, Leptosphaeria maculans isolate BJ-125 (fungus); read-out: Drug recovery
In short: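 Minimal medium (50 mL) was inoculated with isolate BJ-125 spores (106/mL) and shaken at 120 rpm, 23 °C, under constant light. After 2 days, compound in CH3CN was added (final 0.10 mM), also to noninoculated medium as a stability control. Broth samples taken up to 72 h were extracted with EtOAc and quantified by HPLC-DAD against calibration curves; basified broth was extracted with CHCl3/MeOH for amines. At least three independent experiments ± SD.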

Row | Structure (SMILES) | growth inhibition (GI) (Plenodomus lingam [1]) | inhibition of growth at 200 µM (Plenodomus lingam [2]) | inhibition of growth at 500 µM (Plenodomus lingam [3]) | inhibition of growth at 100 µM (Plenodomus lingam [1]) | remaining at 24 h, 100 µM [4]
1 | COn1c(CN)cc2ccccc21 | inactive | 8% | 19% |  | 
2 | COn1c(CNC(C)=O)cc2ccccc21 |  | 11% | 15% | 4% | 
3 | CC(=O)NCc1ccc(-c2ccccc2)cc1 |  | 17% | 30% | 9% | 
4 | NCCCc1c[nH]c2ccccc12 | inactive | 14% | 27% |  | 
5 | CC(=O)NCCCc1c[nH]c2ccccc12 |  | 13% | 24% | 10% | 
6 | OCCCc1c[nH]c2ccccc12 |  | 14% | 18% | 7% | 
7 | CSC(=S)NCc1ccc(-c2ccccc2)cc1 |  | 32% | 46% | 14% | < 5%
8 | CSC(=S)OCCCc1c[nH]c2ccccc12 |  | 18% | 31% | 5% | 
9 | CC(=O)NCc1cc2ccccc2[nH]1 |  | 18% | 33% | 7% | 
10 | CS/C(S)=N/CCCc1c[nH]c2ccccc12 |  | 46% | 67% | 21% | 37%
11 | COn1c(CNC(=S)SC)cc2ccccc21 [1-METHOXYISOBRASSININ] |  | 15% | 34% | 7% | 47%
12 | NCc1cc2ccccc2[nH]1 [2-INDOLYLMETHANAMINE] | inactive | 19% | 33% |  | 
13 | c1ccc2[nH]cnc2c1 [BENZIMIDAZOLE] |  | 20% | 35% | 11% | 
14 | CSC(=S)NCc1c[nH]c2ccccc12 [BRASSININ] |  | 21% | 55% | 10% | < 5%
15 | CSC(=S)NCc1cc2ccccc2[nH]1 [ISOBRASSININ] |  | 22% | 43% | 13% | < 5%
16 | CSC(=S)NCCc1c[nH]c2ccccc12 [METHYL TRYPTAMINEDITHIOCARBAMATE] |  | 71% | 100% | 43% | 55%
17 | CSC(=S)OCCc1c[nH]c2ccccc12 [METHYL TRYPTOPHOLDITHIOCARBAMATE] |  | 15% | 32% | 7% | 15%
18 | CC(=O)NCCc1c[nH]c2ccccc12 [NB-ACETYLTRYPTAMINE] | inactive | 7% | 15% |  | 
19 | NCCc1c[nH]c2ccccc12 [TRYPTAMINE] |  | 15% | 28% | 12% | 
20 | OCCc1c[nH]c2ccccc12 [TRYPTOPHOL] | inactive | 16% | 29% |  | 
